From ChEMBL document CHEMBL1268930, “Design, synthesis, and biological evaluation of dibromotyrosine analogues inspired by marine natural products as inhibitors of human prostate cancer proliferation, invasion, and migration” (Bioorg Med Chem, 2010)
Activity calls are given as the source filed them. No cut-off for these calls is given here.

What was measured:
PC-3 [1] = test: Antiproliferative activity against human PC3 cells after 72 hrs by MTT assay; format: functional, cell-based; conditions: PC-3, 72 h
Summary of the method: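 PC-3 cells seeded at 8×10^3/well and attached 24 h. Medium replaced with serum-free RPMI containing compound (10, 50, 100 µM; DMSO stock, 0.2% DMSO at 100 µM) for 72 h at 37 °C, 5% CO2. MTT added for 4 h, solubilized, absorbance at 570 nm. % survival relative to DMSO; IC50 by nonlinear regression of log concentration vs % survival; n = 3/dose.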

Gallus gallus [2] = organism: Gallus gallus; test: Antiangiogenic activity in chicken embryo chorioallantoic membrane model at 1 to 50 ug/disc after 48 hrs; format: functional, tissue-based
Summary of the method: (§1)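 Fertilized hen eggs incubated at 37 °C, constant humidity; shell windowed and taped, eggs kept upright. Compounds in CH2Cl2 or MeOH loaded on 2-mm cellulose nitrate discs (1, 10, 50 µg/disc), placed on CAM on day five between large vessels. Imaged at 0 h and every 6 h to 48 h. Blood vessels counted per 8.0 × 6.0 mm area around the disc, plus vessel length change. Graded on a 0–3 scale.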

PC-3 [3] = test: Antimigratory activity against human PC3 cells after 24 hrs under serum-free condition by wound-healing assay; format: functional, cell-based; conditions: PC-3, 24 h
Summary of the method: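 Confluent PC-3 monolayers (>95%) were scratched with a pipette tip and washed with PBS and serum-free medium. Compounds were added at 20, 50 and 100 µM in serum-free medium, with 0.2% DMSO vehicle, for 24 h. Cells were fixed and Diff-Quick stained. Cells migrating into the wound were counted in ≥3 random fields at 400×. IC50 for 50% inhibition of migration; n = 3/dose.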

Gallus gallus [4] = organism: Gallus gallus; test: Antiangiogenic activity in chicken embryo chorioallantoic membrane model assessed as number of blood vessels per 48 mm2 area around the treatment disc <12 at 1 to 50 ug/disc after 48 hrs
Gallus gallus [5] = organism: Gallus gallus; test: Antiangiogenic activity in chicken embryo chorioallantoic membrane model assessed as number of blood vessels per 48 mm2 area around the treatment disc >16. 3 at 1 to 50 ug/disc after 48 hrs; format: functional, tissue-based; summary of the method: as §1
[6] = Cytotoxicity against rat bone marrow cells assessed as inhibition of colony formation at 100 uM by clonogenic assay; format: cell-based; conditions: bone marrow cell
Summary of the method: (§2)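 Rat femur bone marrow mononuclear cells isolated on a Histopaque-1077 gradient. 20,000 cells were plated in methylcellulose with FCS and rat recombinant GM-CSF, IL-3 and SCF (HALO kit), with compounds or vehicle. After 5 days GM-CFC colonies were measured as ATP luminescence (luciferase/luciferin) against a same-day standard curve. Results were normalized to vehicle means; n = 4; two-way ANOVA with Bonferroni tests.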

PC-3 [7] = test: Antiinvasive activity against human PC3 cells at 50 uM after 24 hrs by cultrex BME assay; format: functional, cell-based
Summary of the method: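 PC-3 cells in RPMI with 10% FBS at 37 °C, 5% CO2. The top chamber was coated with BME overnight, then seeded with 50,000 cells in serum-free RPMI. Compounds were added to the top chamber from a 6× (300 µM) solution. The lower chamber held medium with 10% FBS, fibronectin (1 µL/mL) and fMLP (10 nM). After 24 h the invaded cells were labelled with calcein-AM for 1 h, read at ex 485/em 520 nm and counted from a standard curve. n = 3.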

[8] = Cytotoxicity against rat bone marrow cells assessed as inhibition of colony formation at 10 uM by clonogenic assay; format: cell-based; conditions: bone marrow cell; summary of the method: as §2

Structure (SMILES)	IC50 (PC-3 [1]) [µM]	Activity (Gallus gallus [2])	IC50 (PC-3 [3]) [µM]	Activity (Gallus gallus [4])	Activity (Gallus gallus [5])	Activity [6]	Activity (PC-3 [7])	Activity [8]
CCOC(=O)Cc1cc(Br)c(OC(=O)c2ccccc2)c(Br)c1	> 100	Active	44.6	–	–	–	–	–
CCOC(=O)Cc1cc(Br)c(OCc2ccccc2)c(Br)c1	29.7	–	75.5	Active	–	–	–	–
CCOC(=O)Cc1cc(Br)c(OC(=O)Cc2ccc(OC)cc2)c(Br)c1	> 100	Active	< 10	–	–	–	–	–
COc1ccc(CC(=O)Oc2c(Br)cc(CC(N)=O)cc2Br)cc1	> 100	–	18.9	Active	–	–	–	–
NC(=O)Cc1cc(Br)c(OC(=O)c2ccccc2)c(Br)c1	> 100	–	12.2	Active	–	–	–	–
CCOC(=O)Cc1cc(Br)c(O)c(Br)c1	> 100	–	> 100	–	inactive	Non-toxic	–	–
CCOC(=O)Cc1cc(Br)c(OCCC(C)C)c(Br)c1	49.2	–	91.3	–	inactive	Non-toxic	–	–
NC(=O)Cc1cc(Br)c(O)c(Br)c1	> 100	–	> 100	–	inactive	Non-toxic	–	–
CCOC(=O)Cc1cc(Br)c(OC/C=C(/C)CC/C=C(/C)CCC=C(C)C)c(Br)c1	16.5	Active	19.9	–	–	Non-toxic	Active	–
CCOC(=O)Cc1cc(Br)c(OC(C)=O)c(Br)c1	> 100	–	> 100	–	–	–	–	–
CC(=O)Oc1c(Br)cc(CC(N)=O)cc1Br	> 100	Active	74.8	–	–	–	–	–
CCOC(=O)Cc1cc(Br)c(OCCCc2ccc(OC)cc2)c(Br)c1	40	Active	57.9	–	–	Non-toxic	Active	–
NC(=O)CC1(O)C=C(Br)C(=O)C(Br)=C1 [VERONGIAQUINOL]	–	–	–	–	–	–	–	Toxic
CCOC(=O)Cc1cc(Br)c(OC(=O)c2ccncc2)c(Br)c1	> 100	–	44.6	Active	–	–	–	–
